Here are results for 24 compounds from ChEMBL document CHEMBL3739281, “Identification, synthesis and pharmacological evaluation of novel anti-EV71 agents via cyclophilin A inhibition” (Bioorg Med Chem Lett, 2015).

The nature of data set [1]: Cytotoxicity against human RD cells after 24 hrs by WST-1 assay. In kind it is cell-based.
Data set [2] addresses T1, Peptidyl-prolyl cis-trans isomerase A (Homo sapiens, UniProt P62937). In words: Inhibition of CypA (unknown origin) assessed as peptidyl-prolyl cis-trans isomerase activity at 10 uM using N-succinyl-Ala-Ala-Pro-Phe-p-nitroanilide as substrate by spectrophotometry.
Target sequence in this assay (P62937 whole entry, looked up): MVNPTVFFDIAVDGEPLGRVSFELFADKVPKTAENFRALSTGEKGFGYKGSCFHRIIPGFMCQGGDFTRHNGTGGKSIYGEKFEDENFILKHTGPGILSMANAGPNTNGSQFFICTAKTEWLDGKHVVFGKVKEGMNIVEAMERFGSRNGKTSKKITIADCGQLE
The target of data set [3] is T1, Peptidyl-prolyl cis-trans isomerase A. Kind of data set: Inhibition of CypA (unknown origin) assessed as peptidyl-prolyl cis-trans isomerase activity using N-succinyl-Ala-Ala-Pro-Phe-p-nitroanilide as substrate by spectrophotometry.
Target sequence in this assay (P62937 whole entry): as the sequence (P62937 whole entry, looked up) above
The test system of data set [4] is Enterovirus A71. In words: Antiviral activity against EV71 infected in RD cells after 24 hrs by luciferase assay. In kind it is functional, organism-based. Particulars: Enterovirus A.
Data set [5] in a line: Retention time of the compound by HPLC analysis. In kind it is physicochemical.
A short description of data set [6]: Cytotoxicity against ICR mouse T spleen cells assessed as inhibition of cell proliferation after 72 hrs by MTT assay. In kind it is cell-based. The gist of the method:
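Proliferation of T and B spleen cells, each from one mouse, run as triplicate sets per assay. IC50 is the mean ± SD of three experiments.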

Data set [7] is described as follows: Cytotoxicity against ICR mouse B spleen cells assessed as inhibition of cell proliferation after 72 hrs by MTT assay. The format is cell-based. Background: Tetrazolium assays rely on reduction of a dye to a coloured formazan, in cell work by metabolically active cells.
In data set [8] the test system is Enterovirus A71. Kind of data set: Antiviral activity against EV71. In kind it is functional, organism-based. Particulars: Enterovirus A.
For data set [9], the system named is Enterovirus A71. In words: Antiviral activity against EV71 infected in RD cells at 0.31 to 5 uM after 24 hrs by luciferase assay in presence of NK-1.8K. In kind it is functional.
The test system of data set [10] is Enterovirus A71. In words: Antiviral activity against EV71 infected in RD cells assessed as decrease in viral protein1 level by western blot analysis. The format is functional, organism-based. An outline of the steps:
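EV71 VP1 protein detected by western blot in a dose series of 5, 1, 0.2 and 0.04 μM. NITD008 at 5 μM serves as positive control.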
(In western blotting, separated proteins are transferred to a membrane and probed.)

In data set [11] the test system is Enterovirus A71. In words: Potency index, Ratio of EC50 for cyclosporin A to EC50 for compound for antiviral activity against EV71. The format is functional.
Data set [12] has as its system Enterovirus A71. Kind of data set: Antiviral activity against EV71 infected in RD cells at 0.31 to 5 uM after 24 hrs by luciferase assay in presence of NITD008. In kind it is functional.
Data set [13] relates to Enterovirus A71. Kind of data set: Antiviral activity against EV71 infected in RD cells assessed as decrease in viral RNA level at 5 uM after qRT-PCR analysis. The format is functional. Particulars: Enterovirus A, read-out: INH. The gist of the method:
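Cells are infected with wild-type or S243P mutant EV71 and treated at 5 μM. Viral RNA is reported as a percentage of untreated control cells, with GAPDH mRNA as internal control. Each point is the average of three replicates.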
For orientation: Real-time PCR tracks product formation cycle by cycle.

Data set [14] deals with Enterovirus A71. Kind of data set: Antiviral activity against EV71 infected in RD cells at 0.08 uM after 24 hrs by luciferase assay in presence of NK-1.8K. In kind it is functional, organism-based.
Data set [15] has as its system Enterovirus A71. In words: Antiviral activity against EV71 infected in RD cells at 0.08 uM after 24 hrs by luciferase assay in presence of NITD008. The format is functional, organism-based.

Activity calls are given as the source filed them. The rule behind the calls is not given here. Bounds are passed on as bounds.

The term CC50 denotes the concentration that lowers cell viability or growth by half. Higher therefore signals lower toxicity to the cells. For orientation: IC50 means the concentration needed to halve the response being measured. For orientation: EC50 means the midpoint of the concentration-response curve. Regarding `O=C(NCc1ccccc1F)NC1c2ccccc2-c2ccccc21`, the CC50 at 24 h in [1] is over 25 µM. Besides, the inhibition in [2] worked out at 17.8%. In [3] (read-out: IC50), the half-maximal inhibitory concentration (IC50) was 10 µM. The EC50 in [4] is over 25 µM. In data set [5], this compound had a Retention_time of 5.57 min.
Turning to `O=C(NC(=O)c1ccccc1F)NC1c2ccccc2-c2cccc(F)c21` (centres undefined), the CC50 at 24 h in data set [1] was over 25 µM. In [3] (read-out: IC50), the IC50 amounted to 10.4 µM. In addition, in [4], the EC50 came to 0.66 µM. The compound further displayed a Retention_time in [5] of 6.02 min.
In data set [1], `O=C(NC(=O)c1c(O)cccc1O)NC1c2ccccc2C2CCCCC21` (racemic) returned a CC50 at 24 h of over 25 µM. Further, the inhibition in data set [2] was 27.6%. Besides, the IC50 in data set [3] (read-out: IC50) stood at 10 µM. Also, a half-maximal response in data set [4] (EC50) required 4.31 µM. Also, the Retention_time in data set [5] was determined as 5.41 min.
For `O=C(NC(=O)c1ccccc1F)NC1c2ccccc2-c2ccccc21`, the IC50 in data set [6] and in data set [7] was over 100 µM in each case. The CC50 at 24 h in data set [1] is over 20 µM. For the same compound, the EC50 in data set [4] was found to be 1.07 µM.
In turn, `Cc1ccc2c(c1)-c1ccccc1C2NC(=O)NC(=O)c1c(O)cccc1O` (centres undefined) came in with a CC50 at 24 h in [1] of over 25 µM. In addition, the 50% inhibitory concentration (IC50) in [3] (read-out: IC50) stood at 11.6 µM. The compound further yielded an EC50 in data set [4] of 2.72 µM. This compound also gave a Retention_time in data set [5] of 4.42 min.
In turn, `O=C(NC(=O)c1cc(F)ccc1O)NC1c2ccccc2-c2ccccc21` yielded a CC50 at 24 h in data set [1] of over 25 µM. Also, in data set [2], the inhibition came out at 27.7%. The IC50 in [3] (read-out: IC50) stood at 10 µM. The same compound yielded an EC50 in [4] of 3.78 µM. In [5], this compound gave a Retention_time of 8.91 min.
With `O=C(NC(=O)c1ccccc1F)NC1c2ccccc2-c2cc(F)ccc21` (centres undefined), in [1], the CC50 at 24 h was over 10 µM. Further, the IC50 in [3] (read-out: IC50) is 10.3 µM. For the same compound, the EC50 in data set [4] was 2.11 µM. Also, in data set [5], the Retention_time came to 6.15 min.
With `O=C(NC(=O)c1c(O)cccc1O)NC1c2ccccc2-c2ccccc21`, the IC50 in data set [6] came to 33 µM; in [7] it was 51.9 µM. The compound also returned a CC50 at 24 h in data set [1] of over 20 µM. The compound also showed an EC50 in data set [4] of 3.36 µM.
As for `O=C(NC(=O)c1c(O)cccc1O)NC1c2ccccc2-c2cc(C(F)(F)F)ccc21` (centres undefined), the CC50 at 24 h in data set [1] is over 25 µM. The inhibition in data set [2] turned out to be 20.3%. Also, the EC50 in [4] was over 10 µM. Also, the Retention_time in [5] is reported as 5.68 min.
In [4], `C/C=C/C[C@@H](C)[C@@H](O)[C@H]1C(=O)N[C@@H](CC)C(=O)N(C)CC(=O)N(C)[C@@H](CC(C)C)C(=O)N[C@@H](C(C)C)C(=O)N(C)[C@@H](CC(C)C)C(=O)N[C@@H](C)C(=O)N[C@H](C)C(=O)N(C)[C@@H](CC(C)C)C(=O)N(C)[C@@H](CC(C)C)C(=O)N(C)[C@@H](C(C)C)C(=O)N1C` [CYCLOSPORINE] showed an EC50 of 3.66 µM. That is a single-digit micromolar value.
The compound `O=C(NC(=O)c1c(O)cccc1O)NC1c2ccccc2-c2cc(Cl)ccc21` (centres undefined) registered a CC50 at 24 h in [1] of over 25 µM. The IC50 in data set [3] (read-out: IC50) is 1.22 µM. The compound also gave an EC50 in data set [4] of 0.46 µM. Also, the Retention_time in data set [5] amounted to 4.19 min.
As for `CCOC(=O)/C=C/[C@H](C[C@@H]1CCNC1=O)NC(=O)[C@@H](CC(=O)[C@@H](NC(=O)c1cc(C)on1)C(C)C)Cc1ccc(F)cc1`, the EC50 in [8] was determined as 0.014 µM. In other words, the double-digit nanomolar range.
Regarding `O=C(NC(=O)c1c(O)cccc1O)NC1c2ccccc2-c2cc3ccccc3cc21` (centres undefined), the CC50 at 24 h in data set [1] is over 25 µM. Besides, the inhibition in data set [2] came to 39.1%. Moreover, the IC50 in [3] (read-out: IC50) was 10 µM. In addition, the midpoint of the response in data set [4], the EC50, lay at 1.92 µM. Besides, the Retention_time in [5] turned out to be 5.07 min.
Take `O=C(NC(=O)c1ccccc1F)NC1c2ccccc2C2CCCCC21` (racemic): the CC50 at 24 h in [1] is over 25 µM. Besides, the inhibition in data set [2] was 33.5%. Further, the IC50 in [3] (read-out: IC50) is 10 µM. Also, the EC50 in data set [4] was determined as 5.25 µM. In data set [5], this compound displayed a Retention_time of 9.04 min.
In data set [1], `O=C(NCc1c(O)cccc1O)NC1c2ccccc2-c2ccccc21` yielded a CC50 at 24 h of over 25 µM. In addition, the inhibition in data set [2] turned out to be 9.25%. The IC50 in data set [3] (read-out: IC50) is 10 µM. This compound returned an EC50 in [4] of over 10 µM. The Retention_time in data set [5] came out at 5.37 min.
In turn, `Cc1ccc2c(c1)-c1ccccc1C2NC(=O)NC(=O)c1ccccc1F` (centres undefined) gave a CC50 at 24 h in [1] of over 10 µM. Also, the inhibition in [2] was found to be 28.7%. The IC50 in data set [3] (read-out: IC50) was 10 µM. The compound also had an EC50 in data set [4] of 0.92 µM. This compound also showed a Retention_time in [5] of 8.84 min.
For the compound `O=C(NC(=O)c1ccc(O)cc1O)NC1c2ccccc2-c2ccccc21`, the CC50 at 24 h in data set [1] is over 25 µM. For the same compound, in data set [2], the inhibition is 21.4%. Also, in data set [3] (read-out: IC50), the IC50 came to 10 µM. This compound returned an EC50 in [4] of over 25 µM. In data set [5], this compound registered a Retention_time of 5.44 min.
`O=C(NC(=O)c1c(O)cccc1O)NC1c2ccccc2-c2cc(F)ccc21` (centres undefined): the “%max” value in data set [9] and in [12] was 20% throughout. Besides, in [10], the inhibition entry is “Dose-dependent effect”. Moreover, in [1], the CC50 at 24 h is over 25 µM. Besides, the “Ratio EC50” value in data set [11] is on record as 9.9. Moreover, in data set [13], the inhibition at 5 µM was found to be 3%. Moreover, the 50% inhibitory concentration (IC50) in [3] (read-out: IC50) is 2.76 µM. The EC50 in data set [4] worked out at 0.37 µM. Also, the outcome in data set [14] and in [15] was inactive. In [5], this compound showed a Retention_time of 8.07 min.
`O=C(NC(=O)c1ccccc1F)NC1c2ccccc2-c2cc(Cl)ccc21` (centres undefined) returned a CC50 at 24 h in data set [1] of over 25 µM. Besides, in data set [3] (read-out: IC50), the IC50 was found to be 10.8 µM. The midpoint of the response in data set [4], the EC50, lay at 3.34 µM. The Retention_time in data set [5] amounted to 6.6 min.
With `O=C(NC(=O)c1c(O)cccc1O)NC1c2ccc(F)cc2-c2ccc(F)cc21` (centres undefined), the CC50 at 24 h in [1] is over 25 µM. The IC50 in data set [3] (read-out: IC50) came out at 10.3 µM. The EC50 in [4] was 1.08 µM. This compound had a Retention_time in data set [5] of 4.94 min.
In data set [1], `O=C(Cc1ccccc1F)NC(=O)NC1c2ccccc2-c2ccccc21` registered a CC50 at 24 h of over 50 µM. For the same compound, in data set [2], the inhibition amounted to 16.9%. The IC50 in [3] (read-out: IC50) is 10 µM. In data set [4], this compound came in with an EC50 of over 10 µM. The same compound returned a Retention_time in data set [5] of 6.05 min.
In turn, `O=C(NC(=O)c1c(O)cccc1O)NC1c2ccccc2-c2cccc(F)c21` (centres undefined) registered a CC50 at 24 h in [1] of over 25 µM. In addition, in [3] (read-out: IC50), the IC50 amounted to 0.94 µM. For the same compound, the EC50 in data set [4] was determined as 1.13 µM. In data set [5], the Retention_time is reported as 4.7 min.
For the compound `O=C(NC(=O)c1cc(O)cc(O)c1)NC1c2ccccc2-c2ccccc21`, the CC50 at 24 h in data set [1] is over 25 µM. Besides, the IC50 entry in data set [3] is “Not Active”. Also, in [4], the EC50 is over 25 µM. In data set [5], this compound displayed a Retention_time of 7.88 min.
Regarding `O=C(NC(=O)c1c(F)cccc1F)NC1c2ccccc2-c2ccccc21`, the half-maximal cytotoxic concentration (CC50) at 24 h in data set [1] was over 20 µM. In data set [4], this compound yielded an EC50 of 5.85 µM.
